Assay outcomes: PubChem, several laboratories
NR2E3 ag-1: inhibitors of NR2E3-RetCOR corepressor binding, primary screen, NR2E3 agonist project, biochemical, TR-FRET, GST-NR2E3, biotin-RetCOR. inhibition of corepressor binding, % at 4.78 µM. Photoreceptor-specific nuclear receptor (Homo sapiens), Q9Y5X4. 320,000 compounds, 0.12% hits. AID 2300, 2010. 1536-well;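 active = percent inhibition above the cutoff of mean plus 3 SD of all tested compounds, set per screening campaign, cut at about 20% in these data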;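 note: 0% = DMSO wells and 100% = biotin wells as full block of FRET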
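Material: NR2E3–RetCOR corepressor complex / Incubation: Compound–protein incubation for 5 h at 4 °C / Dosing: compound at 4.8 µM, single dose / Detection: time-resolved FRET / Benchmarks: high control biotin, low control 0.6% DMSO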
NR1D1 modulator: modulators of Rev-erb alpha DNA binding, primary screen, biochemical, FITC-DNA, fluorescence polarization, uHTS; activity, % at 10 µM; Rev-erbα–FITC-DNA binding, 90 min; 370,000 compounds, 0.79% hits;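 active = activity above about 14%, limit read from the data; passing the limit was not always enough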;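 note: 0% = DMSO wells with 35 nM protein and 100% = DMSO wells with 750 nM protein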
Target sequence (P20393 whole entry, looked up): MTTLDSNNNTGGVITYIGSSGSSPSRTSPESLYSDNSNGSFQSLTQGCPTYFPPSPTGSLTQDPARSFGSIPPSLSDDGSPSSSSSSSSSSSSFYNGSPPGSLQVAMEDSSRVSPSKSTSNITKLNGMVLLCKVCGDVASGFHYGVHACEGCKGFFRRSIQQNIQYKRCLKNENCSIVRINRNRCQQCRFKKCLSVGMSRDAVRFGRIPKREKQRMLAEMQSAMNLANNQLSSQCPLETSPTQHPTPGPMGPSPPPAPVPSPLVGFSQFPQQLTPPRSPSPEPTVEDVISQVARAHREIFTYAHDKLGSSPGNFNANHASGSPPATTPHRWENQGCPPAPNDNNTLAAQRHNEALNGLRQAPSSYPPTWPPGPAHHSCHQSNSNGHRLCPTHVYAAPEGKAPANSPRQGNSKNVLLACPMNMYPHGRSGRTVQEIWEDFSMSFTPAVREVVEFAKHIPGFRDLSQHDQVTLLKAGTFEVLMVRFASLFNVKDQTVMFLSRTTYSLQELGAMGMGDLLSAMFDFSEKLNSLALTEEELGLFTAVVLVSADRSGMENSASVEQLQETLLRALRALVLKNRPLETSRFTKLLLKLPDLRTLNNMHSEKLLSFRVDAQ
PG9 binder: binders of HIV-1 gp120 antibody PG9, primary screen, biochemical, TR-FRET; AID 624416, 2012; inhibition, % at 6.7 µM; HIV-1 gp120 / PG9 antibody interaction; TR-FRET gp120-PG9 antibody binding; 360,000 compounds, 0.43% hits; in the data active = inhibition above about 8.5%
NR2E3 ag-2: NR2E3 agonists in two-hybrid cells, primary screen, cell-based, luminescence, CHO-S, Gal4-NCOR/VP16-NR2E3; AID 602229, 2012; 360,000 compounds, 0.35% hits; inhibition of corepressor binding, % at 3.98 µM; Photoreceptor-specific nuclear receptor (Homo sapiens), Q9Y5X4; luciferase;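 active = inhibition above the mean of all tested compounds plus 3 SD, cut at about 70% in these data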;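 note: 0% = DMSO with NR2E3 transfected cells and 100% = cells lacking NR2E3 construct; higher means lower luciferase signal from less NR2E3 corepressor binding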
Neddyl block: inhibitors of cullin neddylation, primary screen, biochemical, TR-FRET, uHTS, NAE and Ubc12; 360,000 compounds, 0.58% hits; calls only at 25 µM; AID 651699, 2012; in the data active = inhibition above about 36%
NR2E3 ag conf: NR2E3 agonist confirmation in cells, cell-based, luminescence, CHO-S two-hybrid; CHO-S mammalian two-hybrid NR2E3-NCOR, luciferase luminescence; inhibition, % at 3.98 µM; AID 624378, 2012; shares compounds with NR2E3 ag-2; 2,300 compounds, 51% hits;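 active = average inhibition above a cutoff equal to the mean inhibition of all tested compounds plus one SD, cut at about 70% in these data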;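 note: 0% = DMSO in NR2E3 cells and 100% = DMSO in cells lacking NR2E3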
GAL4-VP16 luc: GAL4-VP16 reporter modulators, confirmation, counter-screen for NR2E3 agonist project, cell-based, luminescence, CHO-S, high throughput | shares compounds with NR2E3 ag-2 | CHO-S GAL4-VP16 luciferase reporter | AID 624379, 2012 | 2,300 compounds, 29% hits | inhibition, % at 3.98 µM;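 active = mean inhibition above a cutoff equal to the average over all tested compounds plus one standard deviation, cut at about 70% in these data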;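 note: luciferase from a UAS reporter driven by GAL4-VP16 transactivation; 0% = DMSO with VP16-transfected cells and 100% = DMSO with cells lacking VP16; higher means less reporter light so more repression of VP16 activity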
Starred values were filed as active, the others as inactive; i = inactive; · = not tested or not shown; + = active, no number. Compounds with a hit are over-represented: about 2% of the library has one in this group of screens.

SMILES	NR2E3 ag-1	NR1D1 modulator	PG9 binder	NR2E3 ag-2	Neddyl block	NR2E3 ag conf	GAL4-VP16 luc
COc1cc(CSc2nnnn2-c2ccc(C)cc2)cc(OC)c1OC	8.5	-3.6	-0.2	97.8*	i	93.8*	83.7*
CC(=O)N[C@@H](CCC(N)=O)C(=O)O	·	1.9	·	·	·	·	·
COc1ccc(C(C(=O)N(C)C2CCCC2)N(Cc2ccc(F)cc2)C(=O)c2csc3ccc(Cl)cc23)cc1OC (centres undefined)	·	3.9	·	·	·	·	·
N#CCc1ccc(NS(=O)(=O)c2ccc(C3CCCCC3)cc2)cc1	5.0	-3.7	-4.3	76.1*	i	92.3*	72.2*
Nc1nnc(-c2ccco2)s1	0.8	2.6	-3.0	-14.5	i	·	·
CN(C)c1ccc(C=c2c3ccccc3n3c2c2c([n+]3C)CCCC2)cc1	·	16.7	-13.8	96.4*	i	99.8*	91.4*
Cc1ccccc1C(=O)N1CCN(c2ccc(NC(=O)CSc3ccc(Cl)cc3)cc2)CC1	1.1	2.8	-0.2	57.5	i	58.7	65.9
COc1ccc(OC)c(S(=O)(=O)N2CCC(C(=O)N3CCN(C4CCCCC4)CC3)CC2)c1	·	-0.1	·	·	·	·	·
CCCNC(=O)C1(C)CCN(CCS(=O)(=O)c2ccc(C)cc2)C1 (centres undefined)	·	-1.9	-0.4	-5.7	i	·	·
C=C(C)Cn1c2ccc(NC(=O)NCc3ccccc3)cc2c(=O)n1C	·	-4.1	0.1	-15.9	·	·	·
CCC1CCCCN1S(=O)(=O)c1ccc(NC(=O)c2ccncc2)cc1 (centres undefined)	1.3	2.2	-1.5	95.8*	i	66.6	62.8
Cc1nn(C)c(Cl)c1NC(=O)OCc1ccc(Cl)cc1Cl	2.4	1.2	-1.9	67.3	i	90.8*	67.4
CCN(CC)C(=O)c1ncn2c1C(=O)NC[C@H]2C	·	-1.9	-0.9	·	·	·	·
COCC1CCN(C(=O)c2cc(COc3cccc4cnccc34)on2)CC1	-1.7	2.0	-0.3	90.5*	+	72.1*	68.7
Cc1ccccc1C1=NC(C(F)(F)F)(C(F)(F)F)c2c(n(C)c(=O)n(C)c2=O)N1	1.4	-1.2	0.1	-7.1	i	·	·
O=S(=O)(Nc1ccc2c(c1)OCCO2)c1ccc2oc3ccccc3c2c1	-0.4	-2.7	0.4	81.1*	i	83.7*	67.8
O=C(C1CCCN1S(=O)(=O)c1ccc(Br)s1)N1CCc2ccccc2C1 (centres undefined)	·	2.2	·	·	·	·	·
Cc1ccc(C(=O)Nc2sc(C)c(-c3ccccc3)c2C(N)=O)cc1[N+](=O)[O-]	0.8	6.5	-2.0	54.4	i	56.5	16.1
Cc1cc2nc(-c3cccc(Cl)c3)c(Cc3ccccc3)n2c(C)c1Br	·	·	·	59.6	i	29.3	-14.6
Cc1oc(-c2ccc3c(c2)OCCO3)cc1C(=O)O	4.0	-2.8	-2.2	58.9	i	60.6	50.3
NC1=CC(=O)c2cccc3cccc1c23	-3.6	·	·	·	·	·	·
Cc1nn(Cc2ccc(Cl)cc2)c(C)c1NC(=O)c1cc(-c2ccc3c(c2)OCO3)on1	-1.4	-1.5	-2.3	57.9	i	74.5*	51.4
Cc1ccc(S(=O)(=O)N(C)[C@H]2C[C@H]3c4cc(-c5ccccc5C)ccc4CCN3C[C@H]2[C@H](C)O)cc1	·	-4.9	·	·	·	·	·
C1=C(CCNc2ncnc3c2[nH]c2ccccc23)CCCC1	-0.1	-1.3	-1.5	74.0*	i	96.9*	80.8*
C=CCn1c(-c2ccc(OC)cc2)csc1=Nc1c(C)n(C)n(-c2ccccc2)c1=O	-4.2	-4.1	-0.6	12.6	i	·	·
SMILES	NR2E3 ag-1	NR1D1 modulator	PG9 binder	NR2E3 ag-2	Neddyl block	NR2E3 ag conf	GAL4-VP16 luc
Cc1ccc(S(=O)(=O)Nc2cccc(C(=O)NCC(c3ccco3)N3CCCC3)c2)cc1F (centres undefined)	-0.1	-2.6	-1.7	-2.8	i	·	·
Cc1ccc(C)c(S(=O)(=O)N2CCN(C(=O)C3CCN(c4ncnc5sc(C)c(C)c45)CC3)CC2)c1	3.4	-2.7	0.4	78.1*	i	67.4	62.6
COc1ccc(-c2nc(C#N)c(NCc3ccc(F)cc3)o2)cc1OC	1.1	1.4	-0.1	-5.8	·	·	·
Cn1c(N)c(C(=O)CSc2nn(-c3ccccc3)c(=S)s2)c(=O)n(C)c1=O	·	10.1	-0.7	-34.2	i	·	·
O=C(COc1nnnc2ccccc12)N1CCCc2ccccc21	3.5	-0.4	0.2	9.7	i	·	·
CC1CCCC/C1=N\NC(=S)NCCc1ccccc1 (centres undefined)	-1.1	3.4	0.6	49.9	i	-7.4	-5.0
OC(c1cc(C(F)(F)F)nc2c(C(F)(F)F)cccc12)C1CCCCN1 (centres undefined)	4.0	-2.8	-0.2	14.2	i	·	·
O=c1c2ccccc2oc2cc(C#CC3(O)CCCCC3)ccc12	1.6	-4.2	-0.2	69.7	i	59.0	16.1
Cc1nc2sccn2c1-c1csc(NCc2ccccc2)n1	1.0	-1.4	-2.5	61.5	i	86.4*	71.0*
O=C(O)C(O)[C@H](O)[C@H](O)[C@H](O)[C@H](O)CO (some centres undefined)	·	7.7	·	·	·	·	·
CCC1(O)C(=O)OCc2c1cc1n(c2=O)Cc2cc3c(N)cccc3nc2-1 (centres undefined)	·	1.8	-16.9	86.1*	i	94.1*	52.9
c1coc(CN(Cc2ccco2)c2ncnc3c2oc2ccccc23)c1	0.3	·	·	68.3	i	76.7*	59.8
c1ccc(CSc2ncccc2-c2nc3ccccc3[nH]2)cc1	·	3.1	·	·	·	·	·
C/C(C=NNC(=O)CSc1nnc(-c2ccc(Cl)cc2)n1-c1ccccc1)=C\c1ccccc1	·	-0.9	·	·	·	·	·
COc1ccc(-c2noc(CCCCC(=O)N3CCN(c4cc(C)ccc4C)CC3)n2)cc1	·	-3.9	-1.0	99.4*	i	96.5*	84.4*
CNc1nc2c(c(=O)n(C)c(=O)n2C)n1CCCc1ccccc1	0.7	-3.9	0.6	-4.2	i	·	·
O=C1CCCC(=O)C1C(=O)c1ccc(C(F)(F)F)cc1[N+](=O)[O-]	·	-8.3	·	·	·	·	·
